Source: PubChem (Broad Institute)
A selection: hits, their analogues and other compounds. The true share with any hit is near 2.6%.
esBAF inh – inhibitors of esBAF chromatin remodeling in mouse ES cells; Bmi1-luciferase knock-in reporter, 24 h; 100% = twice the neutral-well signal; actives 2% (n = 350,000); reporter increase, % at 12.5 µM; in the data active = activation above about 40%; inconclusive = no clear call, values can overlap the other calls;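 note: a rise in the Bmi1 reporter signal indicates esBAF inhibition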
Wnt bcat act – activators of Wnt/beta-catenin signaling. Wnt/beta-catenin reporter cell assay, activator, plate reader. activation, % at 9.35 µM. actives 1.2% (n = 300,000); in the data active = activation above about 30%, passing the limit was not always enough; inconclusive = no clear call, values can overlap the other calls
Vif imaging – HIV Vif inhibition. HEK293T cells, Vif self-association by quenched fluorescence, imaging, 24 h. inhibition, % at 7.49 µM. actives 0.35% (n = 340,000); in the data active = inhibition above about 50%, passing the limit was not always enough; inconclusive = no clear call, values can overlap the other calls; inactive = below about 31%
Xi reactivation – X-chromosome reactivation activator. XiGFP mouse fibroblasts, % GFP-positive cells imaging, 3 d; cells co-treated with 5-aza-dC sensitizer; scaled so ellipticine positive control = 100%. activation, % at 7.58 µM. actives 0.055% (n = 360,000). AID 743238;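 active = mean normalized replicate activation at least 10% and every replicate at or above 10%; inconclusive = only one of the two criteria met; inactive = mean below 10% and not all replicates reach 10%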
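Material: XiGFP fibroblasts, SV40-immortalized; Buffer or medium: DMEM containing 5-aza-dC; Compound dosing: single point; Times: 3 days compound exposure.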
MITF act – increases MITF-driven TRPM1 promoter luciferase signal | SK-MEL-5 TRPM1-promoter luciferase, 24 h; % of positive control, neutral wells = 0 | AID 588334 | actives 0.75% (n = 300,000) | activation, % at 12.5 µM;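 active = mean activation of at least 80% with every replicate also reaching 80%; inconclusive = mean reaches 80% but some replicate falls short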
Each line names hits and unclear results; the compound was inactive in the other large screens.

Cc1ccc(COc2ccccc2C(=S)N2CCCC2)cc1	esBAF inh 55
CCCC(=O)N1CC2(CN(C(=O)C3CCC3)C2)c2c(n(C)c3cc(OC)ccc23)[C@@H]1CO	none (no result: esBAF inh, Wnt bcat act, Vif imaging, MITF act)
O=C(NCCc1ccccc1)c1ccc(Cl)c(S(=O)(=O)N2CCCC2)c1	esBAF inh 59 (no result: Wnt bcat act, Xi reactivation)
CO[C@H]1CN(C)C(=O)c2ccc(NC(=O)C3CC3)cc2OC[C@@H](C)N(Cc2cncnc2)C[C@@H]1C	none (no result: Wnt bcat act, Vif imaging, MITF act)
C[C@H]1CN([C@@H](C)CO)C(=O)Cc2cc(NC(=O)Nc3cccc4ccccc34)ccc2O[C@H]1CN(C)Cc1ccc(C(F)(F)F)cc1	none (no result: Wnt bcat act, Vif imaging, MITF act)
Cn1c(CNc2ccccc2)nc2ccccc21	esBAF inh 66 (no result: Wnt bcat act, Vif imaging, Xi reactivation)
CCc1sc(C(=O)Nc2cccnc2)cc1Br	esBAF inh 50
Cc1c(C(=O)NCc2ccccn2)oc2ccc(S(=O)(=O)N3CCOCC3)cc12	Vif imaging 86 (no result: Xi reactivation, MITF act)
C[C@H](CO)N1C[C@H](C)[C@@H](CN(C)S(=O)(=O)c2ccc(Cl)cc2)Oc2ccc(NS(C)(=O)=O)cc2C1=O	none (no result: Wnt bcat act, Vif imaging, MITF act)
CC1(C)CC(=O)C2=C(C1)N(Cc1ccco1)C(=O)NC2(C(F)(F)F)C(F)(F)F	Vif imaging 54 (no result: Wnt bcat act, Xi reactivation)
C[C@H](CO)N1C[C@H](C)[C@@H](CN(C)C(=O)NC2CCCCC2)Oc2ccc(N(C)C)cc2C1=O	none (no result: Wnt bcat act, Vif imaging, MITF act)
CCCCC(=O)Nc1cc(C(=O)NCCc2ccccc2)ccc1Cl	esBAF inh inconclusive, MITF act 126 (no result: Wnt bcat act, Xi reactivation)
Cc1ccccc1/C=C1\OC(=O)c2ccccc21	none (no result: Wnt bcat act, Xi reactivation)
COc1ccc2nc(SCC(=O)c3ccco3)[nH]c2c1	Wnt bcat act 33.1, MITF act 95.1 (no result: Xi reactivation)
C[C@@H]1CN([C@@H](C)CO)C(=O)Cc2cc(NC(=O)Nc3ccc(F)cc3)ccc2O[C@H]1CN(C)S(=O)(=O)c1cn(C)cn1	none (no result: Wnt bcat act, Vif imaging, MITF act)
COc1ccc2c3c([nH]c2c1)[C@@H](CO)N(C(C)=O)CC31CCN(C(=O)Nc2c(C)noc2C)CC1	none (no result: esBAF inh, Wnt bcat act, Vif imaging, MITF act)
CN(C)c1ccc(C(=O)Nc2cccc(S(=O)(=O)N3CCCC3)c2)cc1	esBAF inh 62.1
Cc1noc(C)c1NC(=O)NCC[C@@H]1CC[C@H](NC(=O)Nc2cccc(Cl)c2)[C@H](CO)O1	none (no result: Wnt bcat act, Vif imaging, MITF act)
CCOc1ccc(C(=S)N2CCCC2)cc1OC	none (no result: esBAF inh)
O=C(Nc1ccc(C2SCCS2)cc1)c1ccccc1	Wnt bcat act 49 (no result: esBAF inh, MITF act)
COc1cccc(/C=N/NC(=O)Cn2ccnc2C)c1	none (no result: esBAF inh)
COc1ccc2c3c(n(C)c2c1)[C@@H](CO)N(C(=O)C1CCC1)CC31CN(Cc2cccc(F)c2)C1	none (no result: esBAF inh, Wnt bcat act, Vif imaging, MITF act)
CC1CCN(c2nc3ccc(C(=O)N4CCN(Cc5ccccc5)CC4)cc3s2)CC1	esBAF inh 94
CCOC(=O)c1cc(-c2ccccc2)nn1Cc1cc(C)no1	MITF act 87
Cc1ccc(-n2c(C)cc(C(=O)COC(=O)C3=NNC(=O)CC3)c2C)cc1	none (no result: Wnt bcat act, Xi reactivation)
O=C(C=Cc1ccco1)c1ccc2ccccc2c1	Wnt bcat act 61 (no result: esBAF inh)
CCc1cc(C(=O)Cc2nc3ccccc3[nH]2)c(O)cc1O	esBAF inh 47.0, Wnt bcat act 33.6 (no result: Xi reactivation)
COc1ccccc1C(=O)Nc1nnc(SCC(=O)Nc2ccc3c(c2)oc2ccccc23)s1	Wnt bcat act 49 (no result: esBAF inh)
CN(C)C(CNC(=O)c1cccc(OC(F)F)c1)c1ccco1 (stereo not drawn)	esBAF inh 45
Cn1c(C(=O)NCc2cccs2)cc2oc3ccccc3c21	esBAF inh 51.6 (no result: Xi reactivation)
O=C(C[C@@H]1CC[C@@H]2[C@H](COC[C@@H](O)CN2C(=O)Nc2ccc(Cl)cc2)O1)N1CCCCC1	none (no result: Wnt bcat act, Vif imaging, MITF act)
Cn1nnc(-c2ccc(OCc3ccccc3F)cc2)n1	Wnt bcat act 38 (no result: Xi reactivation)
O=C(Nc1ncc([N+](=O)[O-])s1)c1cccc([N+](=O)[O-])c1	Wnt bcat act 38
O=C(C[C@@H]1CC[C@H](NC(=O)Nc2cc(F)ccc2F)[C@@H](CO)O1)NCCCN1CCOCC1	none (no result: Wnt bcat act, Vif imaging, MITF act)
CN1CCN(C(=O)C[C@@H]2C[C@@H]3c4cc(NC(=O)c5ccc6c(c5)OCO6)ccc4O[C@@H]3[C@@H](CO)O2)CC1	none (no result: Wnt bcat act, Vif imaging, MITF act)
Cc1ccnc(NC(=O)CNC(=O)c2sc3ccccc3c2Cl)c1	esBAF inh 52, MITF act 85
Cn1c(C(=O)NCC2CCCO2)cc2c(=O)[nH]c3ccccc3c21 (stereo not drawn)	none (no result: Xi reactivation, MITF act)
CSc1cccc2sc(NC(=O)C3=COCCO3)nc12	esBAF inh 57
CCc1cc(/C(Cc2ccccn2)=N\O)c(O)cc1O	none (no result: Xi reactivation)
Cc1nc2ccc(NC(=S)NCc3ccccc3)cc2nc1C	esBAF inh 41
O=C(c1ccc2c(c1)OCO2)N1CCc2ccccc2C1	esBAF inh 45 (no result: Xi reactivation)
Cc1ccc(-c2nnc(-c3ccccc3)o2)cc1	none (no result: esBAF inh, Wnt bcat act, Xi reactivation)
CCN(CC)c1ccc(NC(=O)c2cc3ccccc3o2)c(C)c1	esBAF inh 45 (no result: Wnt bcat act, Xi reactivation)
NC(=O)c1c(NC(=O)c2ccccc2F)sc2c1CCCC2	esBAF inh 65
O=C1CCC(=O)N1c1ccc(CSc2nc3ccccc3[nH]2)cc1	esBAF inh 42 (no result: Wnt bcat act, Xi reactivation, MITF act)
Cc1cc(C)n(-c2ccc(C(=O)Nc3ccc4c(c3)OCCO4)cc2)n1	esBAF inh 55.8 (no result: Wnt bcat act, Xi reactivation)
O=C(CCNC(=O)c1ccccc1Cl)Nc1nc(-c2ccccc2Cl)cs1	esBAF inh 55
O=C1CCCC(O)=C1N=Nc1ccc2c(c1)OCO2	Wnt bcat act 46 (no result: esBAF inh)
CCc1ccc(OCc2ccc(C(=O)NCc3ccccn3)o2)cc1	esBAF inh 46 (no result: Wnt bcat act, Xi reactivation)
Cc1cccc2cc(C#N)c(SCC(=O)N3CC(=O)Nc4ccccc43)nc12	Vif imaging 61.4 (no result: Wnt bcat act, Xi reactivation)
